Source: PubChem
Only some compounds are listed: those with a hit (about 2.4% of all), similar ones and a draw of the others.
NPY-Y2 antag – NPY-Y2 receptor antagonists, primary screen, cell-based; Neuropeptide Y receptor type 2 (Homo sapiens), P49146; NPY-Y2 expressing cells, antagonist mode; inhibition, % at 2.7 µM; 140,000 compounds, 0.99% hits; AID 793, 2007; in the data active means inhibition above about 17%
NPY-Y1 antag – NPY-Y1 receptor antagonists, primary screen, cell-based; inhibition, % at 3.6 µM; 200,000 compounds, 1% hits; Neuropeptide Y receptor type 1 (Homo sapiens), P25929; HEK293-CNG Y1 cells, membrane potential fluorescence; NPY at EC95, then isoproterenol;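 active means inhibition above the campaign mean inhibition of all tested compounds plus 3 SD, cut at about 20% in these data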
Target sequence (P25929 whole entry, looked up): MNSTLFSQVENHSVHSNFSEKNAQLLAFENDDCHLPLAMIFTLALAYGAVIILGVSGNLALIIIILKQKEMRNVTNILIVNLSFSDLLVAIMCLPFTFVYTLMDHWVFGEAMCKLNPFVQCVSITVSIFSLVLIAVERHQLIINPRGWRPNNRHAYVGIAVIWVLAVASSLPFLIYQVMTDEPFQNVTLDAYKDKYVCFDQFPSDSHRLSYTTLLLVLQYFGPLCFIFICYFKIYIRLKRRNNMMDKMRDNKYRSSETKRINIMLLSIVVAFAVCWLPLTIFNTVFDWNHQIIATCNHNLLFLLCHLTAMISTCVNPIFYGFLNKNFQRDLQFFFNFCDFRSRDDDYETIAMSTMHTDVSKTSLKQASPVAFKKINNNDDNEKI
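Test system: HEK293 cells co-expressing NPY Y1 receptor and cyclic-nucleotide gated channel; Also added: NPY (25 nM), isoproterenol (1 µM), Ro 20-1724 (25 µM); Compound dosing: one concentration, 3.6 µM, in 0.4% DMSO; Timing: dye 3 h, compound 60 min room temperature, stimulation 45 min; Technique: Membrane-potential fluorescent dye readout.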
NPY2 pot ag – NPY-Y2 potentiators or agonists, primary screen, cell-based. Neuropeptide Y receptor type 2 (Homo sapiens), P49146. 220,000 compounds, 0.45% hits. cells expressing NPY-Y2, potentiator/agonist read-out. activation, % at 3.6 µM; in the data active means activation above about 27%;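 further: cells stimulated with NPY near EC25 plus isoproterenol at EC100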
S1P4 antag – S1P4 receptor antagonists, primary screen, cell-based; S1P4-expressing cells, antagonist mode, reporter read-out; 220,000 compounds, 0.26% hits; inhibition, % at 4.98 µM; AID 1510, 2009; in the data active means inhibition above about 29%
NPY-Y1 PAM-ag – NPY-Y1 receptor potentiators or agonists, primary screen, cell-based; activation, % at 3.6 µM; NPY-Y1 expressing cells, potentiator/agonist activation; Neuropeptide Y receptor type 1 (Homo sapiens), P25929; 220,000 compounds, 0.37% hits; in the data active means activation above about 33%, passing the limit was not always enough;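 further: cells stimulated with NPY at EC10 then isoproterenol at EC100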
S1P4 ag – S1P4 receptor agonists, primary screen, cell-based | AID 1509, 2009 | activation, % at 4.98 µM | 220,000 compounds, 0.35% hits | S1P4-expressing cell line, agonist reporter assay; in the data active means activation above about 11%
NPY-Y2 pot conf – NPY-Y2 potentiators or agonists, confirmation, cell-based; activation, % at 3.6 µM; 450 compounds, 20% hits; shares compounds with NPY2 pot ag; cell-based NPY-Y2 potentiator/agonist assay; AID 1539, 2009; in the data active means activation above about 33%
NPY-Y1 counter – NPY-Y1 potentiators or agonists, counter-screen for NPY-Y2 potentiator project, cell-based, fluorescence | Y1 HEK293-CNG cells, membrane potential fluorescence | activation, % at 3.6 µM | 450 compounds, 20% hits | shares compounds with NPY2 pot ag; in the data active means activation above about 45%;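 further: cells stimulated with submaximal NPY then isoproterenol with phosphodiesterase inhibitor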
NPY-Y1 ag 2 – NPY-Y1 direct agonists, selectivity assay for NPY-Y2 potentiator project, cell-based, fluorescence | shares compounds with NPY2 pot ag | HEK293 Y1-CNGC, membrane potential fluorescence, agonism | activation, % at 3.6 µM | 450 compounds, 37% hits;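 active means activation above the mean of DMSO-only control wells plus 3 SD, cut at about 18% in these data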;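 further: cells stimulated with 1 µM isoproterenol plus the PDE inhibitor Ro 20-1724; Y1 agonists lower the membrane potential dye signal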
CNGC inh – CNGC cAMP sensor activity inhibitors, counter-screen for NPY-Y2 potentiator project, cell-based, HEK293-CNG parental, membrane potential fluorescence | shares compounds with NPY2 pot ag | isoproterenol cAMP | inhibition, % at 3.6 µM | 450 compounds, 32% hits | AID 1703, 2009;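 active means inhibition above the control-well mean plus 3 SD of those wells, cut at about 22% in these data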
Y2 agonist ctr – NPY-Y2 direct agonists, counter-screen for NPY-Y2 potentiator project, cell-based, fluorescence. shares compounds with NPY2 pot ag. HEK293 Y2/CNGC cells, membrane potential fluorescence, agonist mode. activation, % at 3.6 µM. 450 compounds, 56% hits. AID 1710, 2009;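 active means activation above the mean of solvent-only control wells plus 3 SD, cut at about 10% in these data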;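 further: cells stimulated by isoproterenol with no NPY added so direct agonism is tested; agonism lowers probe fluorescence through less cAMP and CNG channel opening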
Hits are given with their value; – = inactive; · = no result shown.

SMILES	NPY-Y2 antag	NPY-Y1 antag	NPY2 pot ag	S1P4 antag	NPY-Y1 PAM-ag	S1P4 ag	NPY-Y2 pot conf	NPY-Y1 counter	NPY-Y1 ag 2	CNGC inh	Y2 agonist ctr
O=C(Nc1ccccc1C(=O)N1CCCC1)c1ccc(Cl)c([N+](=O)[O-])c1	·	–	28	–	–	–	–	–	–	–	10
COc1ccc2cnn(-c3ccc(C)cc3)c(=O)c2c1OC	–	–	–	–	–	–	·	·	·	·	·
Oc1ccc(O)c(Cc2nc3ccccc3s2)c1	·	–	28.7	–	–	–	–	–	–	–	–
COc1ccc(C(=O)Nc2ccc(S(=O)(=O)Nc3nccnc3OC)cc2)cc1	–	–	–	–	–	–	·	·	·	·	·
O=C(OCCN1C(=O)c2cccc3c(N4CCOCC4)ccc(c23)C1=O)c1ccc(Cl)cc1Cl	–	–	–	–	–	–	·	·	·	·	·
Cc1ncc([N+](=O)[O-])n1CCO	–	–	–	–	–	–	·	·	·	·	·
O=C(c1ccccc1)c1c2c(cc3sc4ccccc4[n+]13)-c1cccc3cccc-2c13	–	–	40	–	–	–	51	60	54	56	60
COc1ccc(S(=O)(=O)N2CCOCC2)cc1NC(=O)[C@@H]1CCCN1C(=O)c1cccs1	·	–	–	–	–	–	·	·	·	·	·
O=C1COc2ccc(C(=O)COC(=O)c3cc(S(=O)(=O)NCc4ccccc4)ccc3O)cc2N1	·	·	97.9	–	–	–	–	–	–	–	–
O=P(OC1CCCCC1)(OC1CCCCC1)C(Nc1ccccc1)c1cccnc1 (configuration not stated)	·	·	44	–	–	–	–	–	17	28	20
O=C(Nc1ccc(Br)cc1)c1ccc(F)c(S(=O)(=O)NCc2cccs2)c1	–	–	36.1	–	–	–	–	–	–	–	–
Cc1ccc(C(=O)COC(=O)CSc2cccc3cccnc23)c(C)c1	–	–	–	–	–	–	·	·	·	·	·
COc1ccc(Cn2c(O)c(C=Nc3ccccc3C(=O)O)c3ccccc3c2=O)cc1	·	·	54	–	–	–	–	–	28	–	27
O=S1(=O)NC(=NCC(c2ccco2)N2CCCCC2)c2ccccc21 (configuration not stated)	·	·	–	–	–	–	·	·	·	·	·
COc1cccc(N2CCN(c3ncnc4c3[nH]c3ccc(F)cc34)CC2C)c1 (configuration not stated)	–	57	39	–	–	–	–	–	–	–	–
Cc1cccc2c(N)c3c(nc12)CCCC3 (tested in a mixture with another compound)	·	–	48.5	–	–	–	51.6	63.6	–	–	48.3
COc1nc(/C=C/N(C)C)c([N+](=O)[O-])c(OC)n1	·	·	102	–	–	–	–	–	–	–	–
CCN1C(=O)/C(=C2/C=Cc3ccccc3N2CC)SC1=S	·	–	33.1	–	–	–	38.5	47.5	42.6	35.7	47.5
CC(=O)Nc1ccc(NC(=O)COC(=O)c2c3c(nc4ccccc24)CCN(Cc2ccccc2)C3)cc1	–	–	–	–	–	–	·	·	·	·	·
Cc1ccc(C)c(Cn2cnc3c(cnn3C(C)(C)C)c2=O)c1	–	–	–	–	–	–	·	·	·	·	·
O=C(CN1CCN(S(=O)(=O)c2ccc(Br)cc2)CC1)Nc1ccc2c(c1)OCO2	–	–	–	–	–	–	·	·	·	·	·
COc1ccc(OC)c(NC(=O)CSc2ccccc2)c1	–	–	–	–	–	–	·	·	·	·	·
CCc1ccccc1NC(=O)C1NC(=O)CC1c1ccccc1 (configuration not stated)	–	–	–	–	–	–	·	·	·	·	·
COC(=O)c1sccc1NS(=O)(=O)c1ccc(OC)cc1	–	–	31	–	–	–	–	–	–	–	–
Cc1cc(C)n(-c2ncc3c(n2)N(CCO)CCOC3=O)n1	·	·	73	–	–	–	–	–	–	–	–
SMILES	NPY-Y2 antag	NPY-Y1 antag	NPY2 pot ag	S1P4 antag	NPY-Y1 PAM-ag	S1P4 ag	NPY-Y2 pot conf	NPY-Y1 counter	NPY-Y1 ag 2	CNGC inh	Y2 agonist ctr
O=C(CCl)N=c1sccn1Cc1cccc2ccccc12	·	–	27	–	–	–	–	–	–	–	–
CC(C)Cn1c(N)c(C(=O)COC(=O)CC23CC4CC(CC(C4)C2)C3)c(=O)n(C)c1=O	–	–	38.2	–	–	–	–	–	–	–	–
CCN(CC)CCCN(C(=O)c1ccco1)c1nc(-c2ccc(C)cc2)cs1	·	–	25.3	–	–	–	63.6	65.4	45.1	58.4	61.6
COC(=O)C1=C(C)NC(C)=C(C(=O)OC)C1C(=O)OC1CCCCC1=O (configuration not stated)	–	–	–	–	–	–	·	·	·	·	·
O=C(CN1CCN(c2ccc(Cl)cc2)CC1)Nc1ccc(F)c(F)c1	–	–	–	–	–	–	·	·	·	·	·
CC(=O)c1ccc(N2CCN(C(=S)Nc3ccc(Oc4ccccc4)cc3)CC2)cc1	·	–	39	–	–	–	–	–	–	–	11
COC(=O)c1ccc(CSc2nc3ccccc3c(=O)n2-c2ccc(OC)c(OC)c2)o1	–	–	–	–	–	–	·	·	·	·	·
Cc1sc2cc3c(c(C(=O)c4ccccc4)[n+]2c1C)-c1cccc2cccc-3c12	–	–	31	–	–	–	–	–	–	–	16
CCOC(=O)Cn1c(C)[n+](C)c2cc(Cl)c(Cl)cc21	·	–	–	–	–	–	·	·	·	·	·
COc1cc(SC)ccc1C(=O)NCCOc1c(C)cc(C)cc1C	–	–	–	–	–	–	·	·	·	·	·
CN(C)C(CN=C1NS(=O)(=O)c2ccccc21)c1ccco1 (configuration not stated)	·	–	51	–	–	–	–	–	–	–	–
